Assay results reported in ChEMBL document CHEMBL4725444, “Brain Permeable Tafamidis Amide Analogs for Stabilizing TTR and Reducing APP Cleavage” (ACS Med Chem Lett, 2020).
pIC50: −log10 of the molar value. Calls of active or inactive are those of the source. No cut-off for these calls is given here.

Columns and labels:
N2a695 [1] = assay: Increase in APP fragmentation in mouse N2a695 cells at 10 uM incubated for 6 hrs by Western blot analysis; format: functional, cell-based
Outline: (§1)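 N2a695 cells (4.0 × 10^5–4.5 × 10^5 cells/mL, 90–95% confluent) treated with 10 μM final compound for 6 h at 37 °C, 5% CO2. Lysates run on SDS-PAGE; membrane fixed with 0.25% glutaraldehyde in PBS, blocked in milk PBST, probed with RU369 (APP C-terminus antibody), HRP secondary, ECL detection; APP-CTF bands quantified versus DMSO control.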

N2a695 [2] = assay: Increase in APP-CTF fragmentation in mouse N2a695 cells at 10 uM incubated for 6 hrs by Western blot analysis; format: functional, cell-based; outline: as §1
[3] = Inhibition of gamma secretase in mouse N2a695 cells using Sb4 substrate incubated for 3 hrs by ELISA; conditions: N2a695, 3 h
N2a695 [4] = assay: Effect on TTR-induced amyloid beta aggregation inhibition in mouse N2a695 cells measured for 4 hrs by fluorescence correlation spectroscopic analysis; format: functional, cell-based
N2a695 [5] = assay: Inhibition of amyloid beta aggregation in mouse N2a695 cells measured for 4 hrs by fluorescence correlation spectroscopic analysis; format: cell-based
[6] = Plasma concentration in 5XFAD mouse at 50 mg/kg, po measured after 15 days by LC-MS/MS analysis; format: ADME, organism-based; conditions: time 15 day
Outline: (§2)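 Dosed via drinking water for 15 days (50 mg/kg) in 3-month-old 5xFAD mice, n = 3. Blood and brain tissue collected on day 15; parent amide and its hydrolysis product tafamidis quantified in plasma and brain extracts by LC-MS/MS.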

[7] = Brain concentration in 5XFAD mouse at 50 mg/kg, po measured after 15 days by LC-MS/MS analysis; format: ADME, organism-based; conditions: time 15 day, read-out: Ct; outline: as §2
[8] = target: Transthyretin (Homo sapiens) (UniProt P02766); assay: Stabilization of recombinant dual FLAG-tagged wild type TTR (unknown origin) in plasma blood at < 30 uM incubated for 48 hrs by ion exchange chromatographic method; format: cell-free; conditions: dose microM <30, time 48.0 hrs
N2a695 [9] = assay: Inhibition of amyloid beta 40 production in mouse N2a695 cells at 10 uM incubated for 6 hrs by ELISA relative to control; format: cell-based
Outline: (§3)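 Human APP695-expressing N2a695 cells (4.0 × 10^5–4.5 × 10^5 cells/mL, 90–95% confluent) given 10 μM final compound for 6 h at 37 °C, 5% CO2. Media assayed by human Aβ40/Aβ42 sandwich ELISA (Aβ40 media diluted 5–10×, Aβ42 undiluted); levels compared with DMSO vehicle. At least two experiments in duplicate or triplicate.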

N2a695 [10] = assay: Inhibition of amyloid beta 42 production in mouse N2a695 cells at 10 uM incubated for 6 hrs by ELISA relative to control; format: cell-based; outline: as §3
[11] = Cytotoxicity against mouse N2a695 cells assessed as reduction in cell viability at 10 uM incubated for 24 hrs by MTT assay; format: cell-based; conditions: n2a695, 24 h
Outline: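 N2a cells exposed to 10 μM compound for 24 h; viable cell number determined by MTT assay.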

[12] = Metabolic stability in mouse liver microsomes assessed as parent compound remaining after 0.5 hrs by LC-MS/MS analysis relative to control; format: ADME, Microsome; conditions: read-out: Stabilty
Outline: (§4)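 Compound at 1 or 10 μM incubated with mouse or human liver microsomes at 25 °C for 30 and 60 min; remaining parent quantified by LC-MS/MS.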

[13] = Metabolic stability in CD1 mouse liver microsomes assessed as parent compound remaining at 10 uM measured after 0.5 hrs by LC-MS/MS analysis relative to control; format: ADME, Microsome; conditions: read-out: Stabilty; outline: as §4
[14] = Metabolic stability in CD1 mouse liver microsomes assessed as parent compound remaining at 1 uM measured after 1 hr by LC-MS/MS analysis relative to control; format: ADME, Microsome; conditions: read-out: Stabilty; outline: as §4
[15] = Metabolic stability in CD1 mouse liver microsomes assessed as parent compound remaining at 10 uM measured after 1 hr by LC-MS/MS analysis relative to control; format: ADME, Microsome; conditions: read-out: Stabilty; outline: as §4
[16] = Metabolic stability in human liver microsomes assessed as parent compound remaining at 1 uM measured after 0.5 hrs by LC-MS/MS analysis relative to control; format: ADME, Microsome; conditions: read-out: Stabilty; outline: as §4
[17] = Metabolic stability in human liver microsomes assessed as parent compound remaining at 1 uM measured after 1 hr by LC-MS/MS analysis relative to control; format: ADME, Microsome; conditions: read-out: Stabilty; outline: as §4

pIC50 [3]	concentration at 360 h [6] [nM]	concentration at 360 h [7] [ng/g]	Activity [8]	Stability [8]	remaining at 0.5 h, 1 µM [12] [%]	remaining at 0.5 h, 1 µM [13] [%]	remaining at 1 h, 1 µM [14] [%]	remaining at 1 h, 1 µM [15] [%]	remaining at 0.5 h, 1 µM [16] [%]	remaining at 1 h, 1 µM [17] [%]	Compound	Activity (N2a695 [1])	Activity (N2a695 [2])	Activity (N2a695 [4])	inhibition (N2a695 [5])	inhibition (N2a695 [9]) [%]	inhibition (N2a695 [10]) [%]	Activity [11]
< 4.52	5800	223	Active	Stable	–	–	–	–	–	–	O=C(O)c1ccc2nc(-c3cc(Cl)cc(Cl)c3)oc2c1 [TAFAMIDIS]	inactive	inactive	inactive	inactive	–	–	–
–	–	–	–	–	–	–	–	–	–	–	O=C(c1ccc2nc(-c3ccc(C(F)(F)F)cc3)oc2c1)N1CCNCC1	Active	Active	–	–	30	30	Toxic
–	–	–	–	–	–	–	–	–	–	–	O=C(NC1CCNCC1)c1ccc2nc(-c3cc(Cl)cc(Cl)c3)oc2c1	Active	Active	–	–	30	30	Toxic
–	–	–	–	–	–	–	–	–	–	–	CN(C)CCNC(=O)c1ccc2nc(-c3ccc(C(F)(F)F)cc3)oc2c1	Active	Active	–	–	30	30	–
–	80	137	Active	–	15.1	26.7	2.3	1.2	75.4	70.3	O=C(c1ccc2nc(-c3cc(Cl)cc(Cl)c3)oc2c1)N1CCNCC1	Active	Active	inactive	inactive	30	30	Non-Toxic
